# SR-BI DiI inh = blocks mouse SR-BI lipid uptake from DiI-HDL; Q61009; ldlA[mSR-BI] CHO cells, DiI-HDL uptake fluorescence, 3 h; inhibition, % at 12.5 µM; 0.96% of 320,000 active; AID 488896;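 active means mean replicate inhibition of at least 70% and a set share of replicates each scoring 70 or more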;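 further: 0% = median of neutral control wells and 100% = median of positive control wells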
# Target sequence (Q61009 whole entry, looked up): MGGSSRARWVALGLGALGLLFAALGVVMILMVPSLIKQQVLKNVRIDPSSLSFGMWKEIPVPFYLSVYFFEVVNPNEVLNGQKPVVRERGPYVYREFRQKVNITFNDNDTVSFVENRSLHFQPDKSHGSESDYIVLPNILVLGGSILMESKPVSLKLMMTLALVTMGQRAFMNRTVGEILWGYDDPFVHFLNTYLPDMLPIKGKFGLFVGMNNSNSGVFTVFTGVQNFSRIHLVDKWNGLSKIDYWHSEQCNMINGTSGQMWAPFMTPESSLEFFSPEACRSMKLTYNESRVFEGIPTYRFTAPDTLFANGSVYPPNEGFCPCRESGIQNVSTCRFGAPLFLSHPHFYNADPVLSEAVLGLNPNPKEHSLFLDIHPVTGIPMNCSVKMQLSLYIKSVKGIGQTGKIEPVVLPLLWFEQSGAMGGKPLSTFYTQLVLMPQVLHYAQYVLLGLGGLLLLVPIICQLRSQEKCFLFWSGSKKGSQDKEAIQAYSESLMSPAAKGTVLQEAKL
# CDK5 inh = blocks human CDK5/p35 kinase activity. Q00535+Q15078. Recombinant CDK5/p35, ADP-Glo luminescence, 60 min. inhibition, % at 10 µM. 0.01% of 330,000 active. AID 488839;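 active means highest replicate inhibition of at least 50% and at least 75% of replicates reaching 50%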;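 further: plate controls were DMSO neutral control for no effect and GW8510 at 10 µM for full effect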
# dFosB act = enhances mouse delta FosB homodimer DNA binding | P13346 | purified delta FosB, TAMRA-CDK5 oligo fluorescence polarization; percent of positive-control signal above neutral wells | activation, % at 25 µM | 0.99% of 340,000 active | AID 493131;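 active means mean activation above about 17%, with every replicate also reaching it, limit read from the data, passing the limit was not always enough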
# SR-BI DiI-HDL act = activators of SR-BI mediated HDL lipid uptake; CHO ldlA[mSR-BI] cells, DiI-HDL uptake fluorescence, 3 h; 100 = double the neutral-control signal; activation, % at 12.5 µM; 0.096% of 320,000 active; AID 504775;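 active means mean replicate activation of at least 60% and every replicate at or above 60%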;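 further: 0% = median plate neutral-control signal and 100% = twice that signal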
#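 Test system: SR-BI-overexpressing, LDLR-lacking CHO cells; Medium: Ham's F12 with 0.5% BSA, HEPES 25 mM, pH 7.4; Schedule: 3 h, 37 °C; Technique: bottom-read fluorescence, 550/595 nm.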
# NSD2 HMT inh = NSD2 (human) methyltransferase inhibition. O96028. NSD2 peptide methylation, AlphaScreen, 120 min. inhibition, % at 12.5 µM. 0.54% of 310,000 active. AID 743445
# DYRK1A inh = inhibitors of rat Dyrk1A kinase | Q63470 | ADP-Glo luminescence, NFATc1 peptide | inhibition, % at 12.5 µM | 0.43% of 310,000 active | AID 504441;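 further: plate controls were vehicle with enzyme for no effect and no enzyme for full effect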
# Alpha artifact = counter-screen for NSD2 inhibitors: AlphaScreen artifacts | shares compounds with NSD2 HMT inh | AlphaScreen artifact counterscreen, preloaded methylated H4 peptide | AC35, µM (doses to about 10 µM), for inactives: at the highest dose activity change, negative = signal loss | 9.4% of 1,500 active | AID 1053174; call rule not given here
# * marks the source's active call; other numbers are inactive results; ? = inconclusive; / = not tested or not shown. Hits are enriched below; roughly 2.5% of the tested compounds scored in any of these assays. Unless noted, no stated cut-off is given here; in the data, active means inhibition above about 50%; inactive means the rest.
SMILES,SR-BI DiI inh,CDK5 inh,dFosB act,SR-BI DiI-HDL act,NSD2 HMT inh,DYRK1A inh,Alpha artifact
COc1cc(C(=O)NC2CCCc3ccccc32)cc(OC)c1OC (stereo unspecified),19,-2,-12,-19,102*,0,-4%
Cc1cc(C)n(CCC(=O)N2CCN(S(=O)(=O)c3ccccc3)CC2)n1,-21,-2,4,21,54*,-2,0%
O=C1c2ccccc2NC(c2ccco2)N1/N=C/c1ccco1 (stereo unspecified),-13,0,0,13,2,2,/
CC(=O)C(C(C)=O)C1(O)C(=O)c2ccccc2C1=O,-30,-4,-1,30,104*,-3,1%
N=C1/C(=C\c2coc3ccccc3c2=O)C(=O)N=C2SC=CN12,1,2,-9,-1,32,4,/
CCOC(=O)CCCCC(=O)c1[nH]c(=O)[nH]c1CSc1nc2ccccc2[nH]1,17,-3,-7,-17,100*,0,-4%
C/C(CC(=O)Nc1ccc2ccccc2c1)=N\NC(=O)c1ccc(O)c(O)c1,-15,1,-1,15,111*,12,-14%
O=C(O)c1ccc2cccnc2c1O,/,-3,0,/,61*,27,-5%
O=C(NCCc1ccccn1)C1CCCN1S(=O)(=O)c1ccc(Cl)cc1 (stereo unspecified),/,0,4,/,119*,-1,-1%
O=C(Nc1nc2c(F)cccc2s1)C1CC1,-6,-1,2,6,/,1,/
COc1ccc(CCN(Cc2cccs2)S(=O)(=O)c2ccc(F)cc2)cc1OC,/,/,/,/,-1,/,/
CCOc1cc(C(=O)NCC(=O)N2CCC3(CC2)NCCc2[nH]cnc23)cc(OCC)c1OCC,-16,2,-2,16,56*,3,0%
CCOc1ccccc1NC(=O)C1CCCN1C(=O)c1cccs1 (stereo unspecified),-87,-4,1,87*,108*,-2,-6%
COc1ccc(CCC(=O)NCCOc2ccccc2Cl)cc1,7,-1,-11,-7,124*,-2,-2%
CC(C)CC(=O)N1CCC(O)(CS(=O)(=O)Cc2ccccc2Cl)CC1,-12,-1,7,12,103*,2,0%
CN1C(=O)C(=O)N2C(=C[C@]3(c4c[nH]c5ccccc45)c4ccccc4N[C@H]23)C1=O,/,/,/,/,1,/,/
O=C(CSc1ccc(Cl)cc1)Nc1cc(-c2nc3ncccc3o2)ccc1Cl,/,/,/,/,51*,/,-6%
Cc1ccc(S(=O)(=O)N(C)CC(=O)NCCCn2ccnc2)cc1,/,-1,0,/,115*,-7,-4%
COc1ccc(/C=N/NC(=O)c2nn(-c3ccccc3)c(=O)c3c(N)scc23)cc1,26,1,-13,-26,100*,3,-10%
CC(C)CNC(=O)OCc1cn(Cc2cccc(C(F)(F)F)c2)nn1,/,/,/,/,-1,/,/
O=C(NCc1ccc(F)cc1)C1CCCN1S(=O)(=O)c1ccccc1C(F)(F)F (stereo unspecified),16,1,-10,-16,137*,/,-3%
Cc1ccc(-c2c3c(=O)n(C)c(=O)n(C)c3cn2Cc2cccnc2)cc1,-26,1,-3,26,-1,9,/
CCCCCCOC(=O)CCc1c(C)nc(N)[nH]c1=O,-5,2,1,5,6,4,/
COc1ccc2oc(=Nc3cc(F)ccc3F)c(C(N)=O)cc2c1,-9,-1,11,9,-2,-1,/
Cc1ccc(S(=O)(=O)N2CCC(NC(=O)c3cccnc3)CC2)cc1Cl,/,0,-5,/,63*,0,-4%
SMILES,SR-BI DiI inh,CDK5 inh,dFosB act,SR-BI DiI-HDL act,NSD2 HMT inh,DYRK1A inh,Alpha artifact
CCN(CC)CCCNc1ncnc2scc(-c3ccc(F)cc3)c12,-7,2,-10,7,63*,16,-3%
CC(C)c1ccc(NC(=S)N2CCCC(c3ccc(F)cc3)=N2)cc1,44,0,-2,-44,60*,3,0%
Nc1cc(S(=O)(=O)O)cc([N+](=O)[O-])c1O,-10,-3,-8,10,87*,-10,-5%
O=C(NC1(O)C(=O)c2ccccc2C1=O)c1c(Cl)cccc1Cl,0,1,1,0,111*,21,1%
CCOc1ccc(C(=O)CCC(=O)NCC(=O)Nc2ccc(F)c(F)c2F)cc1,/,/,/,/,0,/,/
CCCN(CCC)CCCNC(=O)c1cn(CC)c2ccc(S(=O)(=O)N3CCc4ccccc4C3)cc2c1=O,/,1,-10,/,50*,-4,2%
CCCN(CCC)CCCNC(=O)c1ccc(CS(=O)(=O)c2c(Cl)cccc2Cl)o1,-65,-4,-2,?,63*,1,-5%
CCCCN(C)C(=O)CNc1nnnn1-c1ccccc1,/,/,/,/,0,/,/
O=C(NC1CCCC1)N1CCC(c2nc3ccc(Cl)cc3[nH]2)CC1,/,/,/,/,1,/,/
Cc1ccc(C(=O)Nc2nc(-c3ccccn3)cs2)o1,12,-3,-6,-12,5,/,/
C[C@@H]1CCC(=O)N(C[C@@H](C)CSc2ccccc2)CC1,-7,-1,-7,7,/,9,/
CCOC(=O)C1=C(COC(=O)c2ccc([N+](=O)[O-])s2)NC(=O)NC1C (stereo unspecified),19,-1,-10,-19,104*,/,0%
Nc1nc(-c2ccc(Cl)cc2)cc(C(F)(F)F)n1,13,-1,7,-13,-2,-1,/
Cc1ccc(NC(=O)c2sc3ncn(CC(=O)N4CCN(c5ccccn5)CC4)c(=O)c3c2C)cc1F,68,1,10,-68,-2,2,/
O=C(NCCNC(=O)c1cc(OCC(F)(F)F)ccc1OCC(F)(F)F)Nc1ccc(Cl)cc1,/,/,/,/,38,/,/
CC(=O)Nc1ccc(SCCC2CCCCN2C)cc1 (stereo unspecified),/,-3,2,/,88*,-6,-6%
Cn1cccc1C=NNC(=O)c1cc(-c2ccc(Cl)cc2)n[nH]1,/,/,/,/,-5,/,/
Cc1ccc(C(=O)Nc2c3c(nn2-c2ccccc2)CS(=O)(=O)C3)cc1C,-7,2,-9,7,1,-6,/

# Assay outcomes from PubChem BioAssay.
